# Measured values as given in PubChem BioAssay.
# Calls of active or inactive are those of the source. Cut-off read from the data, not from the text of the source, unless noted: active = inhibition above about 30%; inactive = the rest.
# Key:
# [1] = reducers of endogenous Her2 protein level, primary screen, SKBR3 breast tumor cells, AlphaScreen, ATP viability (AID 461;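 active = Her2 level under about 52% in both replicate screens, with viability over 70% of control, limit read from the data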;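 for Her2 level: lower value means less Her2 protein in the cells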;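 for viability: percent of carrier control wells set as 100% viability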); details: 18-24 h, measured here: SKBR3 viability, ATP luminescence, at 10 µM
# [2] = target: Receptor tyrosine-protein kinase erbB-2 (Homo sapiens) (UniProt P04626); assay: as above; details: 18-24 h, at 10 µM, stronger effect = lower value
# [3] = SK-BR-3 cell growth inhibitors, pilot screen, 24 h, human (AID 572;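 active = viability at or below 10% of carrier control in both of two separate runs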;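 note: compound exposure lasted between 18 and 24 h rather than exactly 24 h; 100% = carrier-treated control wells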); details: SK-BR-3 viability, CellTiter-Glo luminescence, at 10 µM, stronger effect = lower value
# [4] = HUVEC growth inhibition – cell-based, human, primary screen (AID 575;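 active = viability at or below 30% in both replicate assays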;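 note: 100% = median of untreated cell wells with 0.1% DMSO on each plate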); details: HUVEC proliferation, CellTiter-Glo luminescence, 72 h; at 10 µM; stronger effect = lower value
# Outline: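 Timing: 72 h treatment at 37 °C; material: HUVEC primary cells; technique: CellTiter-Glo luminescence measuring cellular ATP; controls: vehicle and MePR control wells; measure: percent of median DMSO-control luminescence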
# [5] = growth inhibitors of H69AR lung tumor, primary screen, human, duplicate replicates (AID 580;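 active = viability at or under a set limit in both replicates, limit being median viability minus 3 SD, cut at about 48% in these data, passing the limit was not always enough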;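 note: 100% = mean luminescence of untreated wells and 0% = no signal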); details: H69AR lung tumor cells viability, ATP luminescence, 72 h; at 10 µM; stronger effect = lower value
# [6] = reversal of MRP1-mediated doxorubicin resistance, pilot screen, H69AR cells, doxorubicin co-treatment (AID 601;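 active = viability loss from added drug above about 55%, and viability with drug at most 40%, in both replicates, limit read from the data, passing the limit was not always enough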); details: CellTiter-Glo, 72 h, at 10 µM; for differential viability (reversal): stronger effect = higher value
# [7] = 384-well plate pilot, post-Golgi transport modulator project, inhibition of yeast transport mutant growth (AID 636; in the data active = inhibition above about 31%); details: absorbance 615 nm, about 18 h, stronger effect = higher value
# [8] = growth suppression of yeast trafficking mutant, preliminary HTS, modulators of trafficking downstream of Golgi apparatus project, 1536-format plate, OD 615 nm (AID 637); details: yeast transport mutant growth, absorbance 615 nm, 18 h; stronger effect = higher value
# [9] = H69AR cells + 2 uM doxorubicin, measured here: viability with 2 uM doxorubicin, stronger effect = lower value
# [10] = H69AR cells, compound alone cytotoxicity
# Chain of Receptor tyrosine-protein kinase erbB-2 (Homo sapiens) (P04626 whole entry, looked up): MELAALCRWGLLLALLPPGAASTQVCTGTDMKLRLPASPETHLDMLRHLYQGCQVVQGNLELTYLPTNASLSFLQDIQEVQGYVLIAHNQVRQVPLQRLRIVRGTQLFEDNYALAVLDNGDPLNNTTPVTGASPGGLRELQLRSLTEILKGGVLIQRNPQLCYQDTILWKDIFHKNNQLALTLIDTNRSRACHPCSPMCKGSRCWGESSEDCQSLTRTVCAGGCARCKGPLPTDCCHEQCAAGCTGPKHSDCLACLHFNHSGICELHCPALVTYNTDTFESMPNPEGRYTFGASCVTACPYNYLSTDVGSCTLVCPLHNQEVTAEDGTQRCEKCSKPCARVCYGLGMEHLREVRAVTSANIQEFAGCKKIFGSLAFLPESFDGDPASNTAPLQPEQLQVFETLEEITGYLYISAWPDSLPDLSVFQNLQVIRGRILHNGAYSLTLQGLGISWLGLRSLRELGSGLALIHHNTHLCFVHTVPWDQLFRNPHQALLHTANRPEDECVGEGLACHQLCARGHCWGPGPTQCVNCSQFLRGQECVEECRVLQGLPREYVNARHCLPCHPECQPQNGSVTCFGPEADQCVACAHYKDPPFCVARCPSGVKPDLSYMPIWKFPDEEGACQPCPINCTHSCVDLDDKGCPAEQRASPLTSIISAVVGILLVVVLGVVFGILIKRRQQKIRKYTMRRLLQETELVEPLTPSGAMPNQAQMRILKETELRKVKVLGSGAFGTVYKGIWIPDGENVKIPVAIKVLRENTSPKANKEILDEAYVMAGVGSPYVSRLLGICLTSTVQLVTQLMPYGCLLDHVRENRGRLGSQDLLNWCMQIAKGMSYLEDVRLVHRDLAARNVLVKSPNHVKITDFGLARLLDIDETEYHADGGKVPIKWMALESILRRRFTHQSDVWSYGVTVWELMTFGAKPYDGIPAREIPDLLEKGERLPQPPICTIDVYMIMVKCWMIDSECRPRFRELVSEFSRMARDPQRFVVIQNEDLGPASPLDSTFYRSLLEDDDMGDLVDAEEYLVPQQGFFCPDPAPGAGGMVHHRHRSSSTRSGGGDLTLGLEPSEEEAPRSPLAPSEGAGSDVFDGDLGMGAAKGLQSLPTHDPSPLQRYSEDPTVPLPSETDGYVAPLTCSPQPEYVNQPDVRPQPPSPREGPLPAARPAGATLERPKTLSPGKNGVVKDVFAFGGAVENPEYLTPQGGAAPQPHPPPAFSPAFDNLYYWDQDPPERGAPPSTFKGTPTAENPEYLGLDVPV
SMILES,viability [1],Her2 level [2],viability [3],viability [4],viability [5],differential viability (reversal) ([6]; H69AR cells + 2 uM doxorubicin),"viability [6, 9]","viability [6, 10]",inhibition [7],inhibition [8]
O=C1CCNc2cc3ccccc3cc21,73.5%,84% (inactive),73.5% (inactive),61.7% (inactive),70.5% (inactive),0.425% (inactive),70%,70.5%,-8.9% (inactive),1.27% (inactive)
CC1Cc2nc(SCC(=O)Nc3ccc(F)cc3F)n(C)c(=O)c2S1 (stereo not given),90%,100% (inactive),90% (inactive),102% (inactive),91.7% (inactive),-8.34% (inactive),100%,91.7%,-1.78% (inactive),2.7% (inactive)
Cc1nc(NC(=O)C2CC3CCCC(C2)C3=O)sc1C (stereo not given),99.5%,99.5% (inactive),99.5% (inactive),95% (inactive),82.8% (inactive),-2.88% (inactive),85.7%,82.8%,0.39% (inactive),-6.39% (inactive)
COc1ccc(C(N)=O)cc1N,77.5%,116% (inactive),77.5% (inactive),105% (inactive),94.6% (inactive),-1.72% (inactive),96.3%,94.6%,4.81% (inactive),18% (inactive)
Cn1nc(C(=O)NC2CCCCCC2)ccc1=O,126%,104% (inactive),126% (inactive),101% (inactive),111% (inactive),19.2% (inactive),92%,111%,-2.6% (inactive),-0.79% (inactive)
COc1ccccc1N1C(=O)CC(Sc2nc(C)cc(C)n2)C1=O (stereo not given),87%,96.5% (inactive),87% (inactive),102% (inactive),83.4% (inactive),-9.3% (inactive),92.7%,83.4%,-5.84% (inactive),-7.21% (inactive)
CCOc1cc(C(=O)N2CCN=C2SC)cc(OCC)c1OCC,91.5%,83% (inactive),91.5% (inactive),87.4% (inactive),105% (inactive),10.1% (inactive),95.2%,105%,-4.73% (inactive),9.05% (inactive)
CC(NC(=O)Cc1cccs1)c1ccc2c(c1)OCO2 (stereo not given),125%,81.5% (inactive),125% (inactive),108% (inactive),99.9% (inactive),13.7% (inactive),86.2%,99.9%,-4.67% (inactive),-0.66% (inactive)
CCCCOC(=O)CN1C(=O)c2ccc(C(=O)OCCCC)cc2C1=O,87%,94% (inactive),87% (inactive),92.3% (inactive),106% (inactive),10.4% (inactive),95.3%,106%,-2.97% (inactive),0.82% (inactive)
CC1(c2ccc(Cl)cc2)NC(=O)N(CC(=O)NC(=O)NCc2ccco2)C1=O (stereo not given),96%,80.5% (inactive),96% (inactive),61.5% (inactive),107% (inactive),26.4% (inactive),81%,107%,-3.82% (inactive),-0.33% (inactive)
O=S(=O)(NCCc1csc(-c2ccccc2)n1)c1ccc2c(c1)OCCO2,103%,76% (inactive),103% (inactive),101% (inactive),93.6% (inactive),4.63% (inactive),89%,93.6%,-1.97% (inactive),4.59% (inactive)
c1ccc(Cn2nnc3c(N4CCC5(CC4)OCCO5)ncnc32)cc1,105%,92.5% (inactive),105% (inactive),103% (inactive),90.7% (inactive),-8.68% (inactive),99.3%,90.7%,-1.05% (inactive),4.03% (inactive)
CCC(=O)N1CCc2cc(S(=O)(=O)CCC(=O)Nc3ccc(F)c(F)c3)ccc21,104%,160% (inactive),104% (inactive),97.3% (inactive),92.3% (inactive),10.2% (inactive),82.1%,92.3%,0.13% (inactive),-6% (inactive)
CC(NS(=O)(=O)c1ccc(F)cc1)C(c1cccs1)N1CCN(C)CC1 (stereo not given),118%,133% (inactive),118% (inactive),87.9% (inactive),96.7% (inactive),14.4% (inactive),82.3%,96.7%,-3.29% (inactive),-5.67% (inactive)
COc1ccc(S(=O)(=O)N2CCN(C3CCCCCCC3)CC2)cc1,87.5%,89.5% (inactive),87.5% (inactive),106% (inactive),93.9% (inactive),-6.63% (inactive),100%,93.9%,-2.11% (inactive),-0.98% (inactive)
COC(=O)C(C)NC(=O)C12CC3CC(CC(C3)C1)C2 (stereo not given),92%,123% (inactive),92% (inactive),107% (inactive),99.7% (inactive),4.86% (inactive),94.8%,99.7%,-1.54% (inactive),-5.33% (inactive)
CCCCc1nc(NCCNC(=O)c2ccco2)c(C#N)c2c1CSC(C)(C)C2,84.5%,100% (inactive),84.5% (inactive),78.7% (inactive),86.7% (inactive),15.8% (inactive),70.9%,86.7%,-5.2% (inactive),-7.38% (inactive)
COc1ccc(C(NC(=O)C(C)(C)C)NC(=O)C(C)(C)C)cc1,86%,99.5% (inactive),86% (inactive),111% (inactive),91.7% (inactive),6.21% (inactive),85.5%,91.7%,-5.32% (inactive),-0.32% (inactive)
Nc1nnnn1/N=C/c1ccccc1OCc1ccccc1,118%,96.5% (inactive),118% (inactive),78.9% (inactive),95.3% (inactive),8.29% (inactive),87%,95.3%,-4.13% (inactive),2.42% (inactive)
CC(C)C1C2=C(CC(C)(C)CC2=O)ON1c1ccccc1 (stereo not given),90%,90% (inactive),90% (inactive),95.8% (inactive),93% (inactive),-2.63% (inactive),95.7%,93%,-1.6% (inactive),-0.48% (inactive)
Cc1nc2nc(SCC(=O)NCc3ccco3)nn2c(C)c1Cc1ccccc1,83%,108% (inactive),83% (inactive),97.3% (inactive),75.2% (inactive),-2% (inactive),77.2%,75.2%,-5.27% (inactive),-3% (inactive)
O=C(OCc1nnc(-c2ccccc2)o1)c1ccc(S(=O)(=O)NCc2ccco2)cc1,99.5%,98% (inactive),99.5% (inactive),99.6% (inactive),53.6% (inactive),-6.69% (inactive),60.3%,53.6%,-4.87% (inactive),-6.36% (inactive)
CCC(C(=O)O)n1c(C(F)(F)F)nc2ccccc21 (stereo not given),105%,116% (inactive),105% (inactive),105% (inactive),103% (inactive),3.27% (inactive),99.3%,103%,-5.62% (inactive),0% (inactive)
CCN1CCN(c2c(Cl)cccc2NC(=O)c2ccco2)CC1,67.5%,88% (inactive),67.5% (inactive),98.1% (inactive),97.5% (inactive),7.33% (inactive),90.1%,97.5%,-3.33% (inactive),-0.32% (inactive)
COc1ccc(Oc2c(C)oc3cc(OC(=O)N4CCOCC4)ccc3c2=O)cc1,91%,99% (inactive),91% (inactive),105% (inactive),101% (inactive),-0.51% (inactive),101%,101%,-5.6% (inactive),-5.08% (inactive)
CN(C)S(=O)(=O)N1CCN(c2cccc(Cl)c2)CC1,112%,101% (inactive),112% (inactive),92% (inactive),91% (inactive),-15% (inactive),106%,91%,0% (inactive),27% (inactive)
Cc1cc(C)n(CCCNC(=O)c2ccc3c(c2)NC(=O)CS3)n1,104%,80.5% (inactive),104% (inactive),91.8% (inactive),89.7% (inactive),3.36% (inactive),86.3%,89.7%,-5.6% (inactive),-1.48% (inactive)
O=C(CN1CCCC1)Nc1ccc(NC(=O)Nc2ccccc2)cc1,92.5%,110% (inactive),92.5% (inactive),75.3% (inactive),95.3% (inactive),0.39% (inactive),94.9%,95.3%,0% (inactive),-6.39% (inactive)
O=C(Nc1ccc2c(c1)OCO2)C1CCCN1C(=O)Nc1ccccc1F (stereo not given),110%,90% (inactive),110% (inactive),104% (inactive),96.2% (inactive),8.28% (inactive),87.9%,96.2%,-2.89% (inactive),-3.97% (inactive)
